Experimental data taken from ChEMBL document CHEMBL3297648, “Diterpenoids from the Chinese liverwort Heteroscyphus tener and their antiproliferative effects” (J Nat Prod, 2014).
The source made the active and inactive calls. The calls are words filed in the database; no cut-off is given here.

Assays:
PC-3 [1] = assay: Increase in H2AX protein expression in human PC3 cells at 20 uM after 2 to 48 hrs by western blot analysis; format: functional, cell-based
Summary of the method: (§1)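 Cells treated at 20 μM for various times, lysed in RIPA buffer with protease/phosphatase inhibitors, protein quantified by BCA. Equal protein run on 12% SDS-PAGE, transferred to nitrocellulose, blocked 1 h in 5% milk/TBST, primary antibodies overnight at 4 °C, secondary 1:2000 for 45 min, ECL detection on film. GAPDH used as loading control.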

DU-145 [2] = assay: Increase in H2AX protein expression in human DU145 cells at 20 uM after 2 to 48 hrs by western blot analysis; format: functional, cell-based; summary of the method: as §1
[3] = Antiproliferative activity against human RWPE1 cells assessed as inhibition of cell viability after 24 hrs by MTT assay; format: cell-based; conditions: RWPE-1, 24 h
Summary of the method: (§2)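 Cells grown to 50–70% confluence (RWPE1 in K-SFM with pituitary extract and EGF; the other lines in RPMI 1640 with 10% FBS), 5% CO2, 37 °C. Treated for 24 h with DMSO vehicle, compounds, or cisplatin as positive control. MTT (5 mg/mL) added for 4 h, formazan dissolved in DMSO, absorbance read at 570 nm. Viability taken relative to untreated cells after blank subtraction, IC50 fitted from % viability, at least three experiments.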

PC-3 [4] = assay: Induction of apoptosis in human PC3 cells assessed as necrotic cells at 20 uM after 4 hrs by Annexin V-FITC/propidium iodide staining based flow cytometry (reference value: 0.98%); format: functional
Summary of the method: (§3)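 Cells seeded in 6-well plates for 24 h, then given 20 μM for the stated times. Cells were trypsinized, PBS-washed, stained with annexin V-FITC/PI, and analysed immediately by flow cytometry. Means ± SD of three independent experiments; Student's t test against untreated control.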

DU-145 [5] = assay: Induction of apoptosis in human DU145 cells assessed as necrotic cells at 20 uM after 8 hrs by Annexin V-FITC/propidium iodide staining based flow cytometry (reference value: 0.21%); format: functional; summary of the method: as §3
PC-3 [6] = assay: Induction of apoptosis in human PC3 cells assessed as PARP cleavage at 20 uM after 12 hrs by western blot analysis; format: functional, cell-based
Summary of the method: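 Cells exposed to 20 μM for the stated times. Lysis in RIPA plus protease inhibitors, BCA protein assay, equal protein on 12% SDS-PAGE, transfer to nitrocellulose. Blocking in 5% milk/TBST 1 h; primary antibodies overnight at 4 °C; secondary 1:2000 for 45 min; ECL detection. GAPDH served as loading control.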

[7] = Decrease in cyclin E protein expression in human PC3 cells by western blot analysis; format: functional, cell-based; conditions: PC-3, TDE = time-dependent effect
Summary of the method: (§4)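 Western blot of cyclin D1, cyclin E, Cdk4 and p21 in PC3 and DU145 lysates. Lysis in RIPA buffer plus protease inhibitors, BCA quantification, 12% SDS-PAGE, nitrocellulose transfer, milk block, primaries overnight at 4 °C, secondary 1:2000 for 45 min, ECL read-out. GAPDH served as loading control.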

[8] = Cell cycle arrest in human PC3 cells assessed as accumulation at subG1 phase at 20 uM after 24 hrs by propidium iodide staining based flow cytometry (reference value: 0.13%); format: functional; conditions: PC-3
PC-3 [9] = assay: Induction of apoptosis in human PC3 cells assessed as late apoptotic cells at 20 uM after 24 hrs by Annexin V-FITC/propidium iodide staining based flow cytometry (reference value: 7.92%); format: functional; summary of the method: as §3
PC-3 [10] = assay: Induction of apoptosis in human PC3 cells assessed as necrotic cells at 20 uM after 24 hrs by Annexin V-FITC/propidium iodide staining based flow cytometry (reference value: 0.98%); format: functional; summary of the method: as §3
DU-145 [11] = assay: Induction of apoptosis in human DU145 cells assessed as late apoptotic cells at 20 uM after 12 hrs by Annexin V-FITC/propidium iodide staining based flow cytometry (reference value: 1.53%); format: functional; summary of the method: as §3
DU-145 [12] = assay: Cell cycle arrest in human DU145 cells assessed as accumulation at G2/M phase at 20 uM after 24 hrs by propidium iodide staining based flow cytometry (reference value: 10.44%); format: functional
K562 = assay: Antiproliferative activity against human K562 cells assessed as inhibition of cell viability after 24 hrs by MTT assay; format: functional, cell-based; conditions: K562, 24 h; summary of the method: as §2
PC-3 [13] = assay: Induction of ROS generation in human PC3 cells at 20 uM after 6 hrs by DCFH-DA staining based flow cytometry; format: functional, cell-based
Summary of the method: (§5)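 Cells in RPMI 1640 with 10% FBS, 5% CO2, 37 °C, treated at 50−70% confluence (DMSO vehicle). After exposure, cells were loaded with 10 μM DCFH-DA for 30 min at 37 °C, washed, resuspended in PBS, and read at once by flow cytometry. For NAC runs, cells got 5 mM NAC 1 h before compound. ROS reported as ratio relative to untreated control.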

[14] = Cell cycle arrest in human PC3 cells assessed as accumulation at G2/M phase at 20 uM after 24 hrs by propidium iodide staining based flow cytometry (reference value: 10.43%); format: functional; conditions: PC-3
[15] = biological target: Serine/threonine-protein kinase ATR (Homo sapiens) (UniProt Q13535); assay: Activation of ATR in human DU145 cells assessed as ChK1 phosphorylation at Ser296 at 20 uM after 12 hrs by western blot analysis; format: cell-based; conditions: DU-145; summary of the method: as §1
Chain of Serine/threonine-protein kinase ATR (Homo sapiens) (Q13535 whole entry, looked up): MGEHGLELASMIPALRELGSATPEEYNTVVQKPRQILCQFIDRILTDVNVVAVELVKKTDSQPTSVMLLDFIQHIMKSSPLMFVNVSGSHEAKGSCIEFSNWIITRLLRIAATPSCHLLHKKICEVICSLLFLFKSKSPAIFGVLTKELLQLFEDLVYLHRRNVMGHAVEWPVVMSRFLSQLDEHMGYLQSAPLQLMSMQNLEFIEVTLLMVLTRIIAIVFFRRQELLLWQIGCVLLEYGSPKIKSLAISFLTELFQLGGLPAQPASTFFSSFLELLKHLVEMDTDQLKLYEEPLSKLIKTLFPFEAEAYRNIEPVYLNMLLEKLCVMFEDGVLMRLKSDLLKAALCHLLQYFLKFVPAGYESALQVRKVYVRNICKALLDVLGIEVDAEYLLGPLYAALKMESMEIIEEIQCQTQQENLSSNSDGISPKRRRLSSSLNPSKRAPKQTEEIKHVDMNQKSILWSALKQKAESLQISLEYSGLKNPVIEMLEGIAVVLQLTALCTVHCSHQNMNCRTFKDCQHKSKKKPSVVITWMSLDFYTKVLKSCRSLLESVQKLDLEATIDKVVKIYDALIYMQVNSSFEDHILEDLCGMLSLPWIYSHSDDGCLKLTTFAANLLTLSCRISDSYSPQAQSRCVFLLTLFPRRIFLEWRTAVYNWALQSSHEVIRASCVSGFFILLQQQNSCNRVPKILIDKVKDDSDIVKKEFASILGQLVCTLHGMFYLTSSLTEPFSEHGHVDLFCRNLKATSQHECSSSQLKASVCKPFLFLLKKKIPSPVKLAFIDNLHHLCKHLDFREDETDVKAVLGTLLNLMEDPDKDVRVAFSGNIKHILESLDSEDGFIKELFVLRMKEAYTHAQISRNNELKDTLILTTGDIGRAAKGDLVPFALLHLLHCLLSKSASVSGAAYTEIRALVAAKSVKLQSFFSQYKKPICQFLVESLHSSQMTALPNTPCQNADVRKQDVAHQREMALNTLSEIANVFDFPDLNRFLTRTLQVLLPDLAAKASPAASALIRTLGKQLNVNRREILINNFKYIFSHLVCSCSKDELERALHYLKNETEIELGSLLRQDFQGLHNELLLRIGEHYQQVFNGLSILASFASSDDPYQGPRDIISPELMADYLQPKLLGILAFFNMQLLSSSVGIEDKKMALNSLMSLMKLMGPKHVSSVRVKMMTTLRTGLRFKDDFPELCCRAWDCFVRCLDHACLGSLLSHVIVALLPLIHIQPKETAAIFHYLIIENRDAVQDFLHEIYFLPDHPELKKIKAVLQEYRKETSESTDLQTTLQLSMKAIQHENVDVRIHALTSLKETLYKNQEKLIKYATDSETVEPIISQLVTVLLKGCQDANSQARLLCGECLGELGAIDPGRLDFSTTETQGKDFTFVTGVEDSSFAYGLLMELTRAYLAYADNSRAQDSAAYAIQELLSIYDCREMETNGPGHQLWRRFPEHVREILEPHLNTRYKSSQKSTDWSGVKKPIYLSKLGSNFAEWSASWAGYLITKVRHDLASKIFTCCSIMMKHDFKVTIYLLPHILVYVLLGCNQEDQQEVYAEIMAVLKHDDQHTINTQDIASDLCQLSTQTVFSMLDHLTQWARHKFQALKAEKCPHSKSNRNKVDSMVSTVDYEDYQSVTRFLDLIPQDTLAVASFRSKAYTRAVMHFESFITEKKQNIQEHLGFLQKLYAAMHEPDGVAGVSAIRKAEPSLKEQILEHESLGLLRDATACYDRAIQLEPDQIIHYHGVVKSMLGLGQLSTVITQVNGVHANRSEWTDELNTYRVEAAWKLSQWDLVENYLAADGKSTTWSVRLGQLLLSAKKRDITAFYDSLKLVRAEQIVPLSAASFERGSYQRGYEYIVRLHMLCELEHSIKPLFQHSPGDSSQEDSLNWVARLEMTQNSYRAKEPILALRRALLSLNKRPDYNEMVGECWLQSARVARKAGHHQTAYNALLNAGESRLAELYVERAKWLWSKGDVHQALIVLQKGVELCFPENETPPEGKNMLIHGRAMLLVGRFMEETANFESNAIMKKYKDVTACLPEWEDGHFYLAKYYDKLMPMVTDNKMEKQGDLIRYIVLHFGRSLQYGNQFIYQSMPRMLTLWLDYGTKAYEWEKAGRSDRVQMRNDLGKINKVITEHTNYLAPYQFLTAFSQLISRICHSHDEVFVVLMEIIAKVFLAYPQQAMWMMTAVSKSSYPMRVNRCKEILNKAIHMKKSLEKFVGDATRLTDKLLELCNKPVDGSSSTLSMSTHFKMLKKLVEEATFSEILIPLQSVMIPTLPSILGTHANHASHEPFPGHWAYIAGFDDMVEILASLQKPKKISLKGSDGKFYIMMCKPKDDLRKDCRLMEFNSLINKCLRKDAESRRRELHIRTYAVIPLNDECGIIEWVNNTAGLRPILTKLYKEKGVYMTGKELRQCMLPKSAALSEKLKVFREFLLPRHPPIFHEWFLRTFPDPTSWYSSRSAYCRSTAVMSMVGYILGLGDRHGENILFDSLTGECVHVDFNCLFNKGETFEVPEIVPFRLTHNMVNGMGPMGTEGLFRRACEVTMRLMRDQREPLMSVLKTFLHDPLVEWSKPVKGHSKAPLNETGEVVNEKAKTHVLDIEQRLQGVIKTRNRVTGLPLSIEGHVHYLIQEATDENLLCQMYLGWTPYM

DU-145 [16] = assay: Induction of ROS generation in human DU145 cells at 20 uM pretreated for 1 hr with 5 mM antioxidant NAC measured after 24 hrs by DCFH-DA staining based flow cytometry; format: functional, cell-based; summary of the method: as §5
DU-145 [17] = assay: Induction of apoptosis in human DU145 cells assessed as early apoptotic cells at 20 uM after 4 hrs by Annexin V-FITC/propidium iodide staining based flow cytometry (reference value: 1.60%); format: functional; summary of the method: as §3
DU-145 [18] = assay: Induction of apoptosis in human DU145 cells assessed as necrotic cells at 20 uM after 4 hrs by Annexin V-FITC/propidium iodide staining based flow cytometry (reference value: 0.21%); format: functional; summary of the method: as §3
NCI-H1299 = assay: Antiproliferative activity against human NCI-H1299 cells assessed as inhibition of cell viability after 24 hrs by MTT assay; format: functional, cell-based; conditions: NCI-H1299, 24 h; summary of the method: as §2
[19] = Decrease in Cdk4 protein expression in human DU145 cells after 2 to 48 hrs by western blot analysis; format: functional, cell-based; conditions: DU-145; summary of the method: as §4
PC-3 [20] = assay: Induction of apoptosis in human PC3 cells at 20 uM by Annexin V-FITC/propidium iodide staining based flow cytometry; format: functional, cell-based; conditions: TDE = time-dependent effect; summary of the method: as §3
DU-145 [21] = assay: Increase in p21CIP1 protein expression in human DU145 cells after 2 to 48 hrs by western blot analysis; format: functional, cell-based; summary of the method: as §4
[22] = Cell cycle arrest in human PC3 cells assessed as accumulation at G2/M phase at 10 uM after 24 hrs by propidium iodide staining based flow cytometry (reference value: 10.43%); format: functional; conditions: PC-3
PC-3 [23] = assay: Induction of DNA damage in human PC3 cells assessed as gamma-H2AX phosphorylation at ser139 at 20 uM by western blot analysis; format: functional, cell-based; conditions: TDE = time-dependent effect; summary of the method: as §1
DU-145 [24] = assay: Induction of apoptosis in human DU145 cells assessed as early apoptotic cells at 20 uM after 12 hrs by Annexin V-FITC/propidium iodide staining based flow cytometry (reference value: 1.60%); format: functional; summary of the method: as §3
PC-3 [25] = assay: Induction of apoptosis in human PC3 cells assessed as early apoptotic cells at 20 uM after 24 hrs by Annexin V-FITC/propidium iodide staining based flow cytometry (reference value: 0.79%); format: functional; summary of the method: as §3

C=C[C@@](C)(O)CC[C@@H]1C(C)=CC[C@@H]2C(C)(C)CCC[C@@]12C
Activity (PC-3 [1]): inactive
Activity (DU-145 [2]): inactive
IC50 [3]: 81 µM
Activity (PC-3 [4]): 2.75%
Activity (DU-145 [5]): 2.44%
Activity (PC-3 [6]): Active
inhibition [7]: tde
Activity [8]: 2.39%
Activity (PC-3 [9]): 66.46%
Activity (PC-3 [10]): 10.21%
Activity (DU-145 [11]): 11.32%
Activity (DU-145 [12]): 12.9%
IC50 (K562): 15.8 µM
Activity (PC-3 [13]): inactive
Activity [14]: 10.9%
Activity [15]: Active
Activity (DU-145 [16]): inactive
Activity (DU-145 [17]): 4%
Activity (DU-145 [18]): 1.54%
IC50 (NCI-H1299): 35.1 µM
inhibition [19]: Active
Activity (PC-3 [20]): tde
Activity (DU-145 [21]): Active
Activity [22]: 11.1%
Activity (PC-3 [23]): tde
Activity (DU-145 [24]): 6.55%
Activity (PC-3 [25]): 1.61%
